In brackets after ≈: the same amount, converted by molar mass. Activity calls are given as the source filed them. The calls are words filed in the database; no cut-off is given here.
How the values were obtained:
Plasmodium berghei [1] = test: Antiplasmodial activity against Plasmodium berghei NK65 infected in Swiss Webster mice (Mus musculus) at 10 mg/kg, intraperitoneally administered 1 day after infection for 3 days; type: functional; conditions: route intraperitoneal
Plasmodium berghei [2] = test: Antiplasmodial activity against Plasmodium berghei NK65 infected in Swiss Webster mice (Mus musculus) assessed as parasitaemia cure at 10 mg/kg, intraperitoneally administered 1 day after infection measured after 28 days post infection; type: functional
Plasmodium berghei [3] = test: Toxicity in Plasmodium berghei NK65 infected Swiss Webster mice (Mus musculus) assessed as weight loss at 10 mg/kg, intraperitoneally administered 1 day after infection measured after 28 days post infection; type: organism-based; parameters: dose 10 mg/kg, route intraperitoneal; conditions: in vivo, ip, 672 h
[4] = Selectivity index, ratio of IC50 for african green monkey (Cercopithecus aethiops) Vero cells to IC50 for chloroquine-resistant Plasmodium falciparum W2; type: toxicity, cell-based
Plasmodium berghei [5] = test: Antiplasmodial activity against Plasmodium berghei NK65 infected in Swiss Webster mice (Mus musculus) assessed as suppression of parasitaemia at 10 mg/kg, intraperitoneally administered 1 day after infection for 3 days measured after 5 days post infection relative to control; type: functional; conditions: route intraperitoneal
[6] = test system: Mycobacterium tuberculosis; test: Antimycobacterial activity against Mycobacterium tuberculosis; type: functional
Plasmodium berghei [7] = test: Antiplasmodial activity against Plasmodium berghei NK65 infected in Swiss Webster mice (Mus musculus) assessed as survivability at 10 mg/kg, intraperitoneally administered 1 day after infection for 3 days measured after 28 days post infection; type: functional, organism-based; parameters: dose 10 mg/kg
Plasmodium berghei [8] = test: Antiplasmodial activity against Plasmodium berghei NK65 infected in Swiss Webster mice (Mus musculus) assessed as suppression of parasitaemia at 10 mg/kg, intraperitoneally administered 1 day after infection for 3 days measured after 7 days post infection relative to control; type: functional; conditions: route intraperitoneal
[9] = Antineuroinflammatory activity in LPS-stimulated rat neonatal microglia assessed as inhibition of PMA-induced superoxide anion production preincubated 15 mins prior to PMA challenge measured after 70 mins; type: functional, cell-based
[10] = Selectivity index, ratio of IC50 for african green monkey (Cercopithecus aethiops) Vero cells to IC50 for chloroquine-sensitive Plasmodium falciparum; type: toxicity, cell-based
[11] = Antineuroinflammatory activity in LPS-stimulated rat neonatal microglia assessed as drug level causing 50% PMA-induced LDH release preincubated 15 mins prior to PMA challenge measured after 70 mins; type: functional
Method in brief: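 Neonatal rat microglia (2 × 10^5/well) primed with E. coli LPS 0.3 ng/mL for 17 h at 35.9 °C, washed with HBSS, given compound (0.01–10 μM) or DMSO 15 min, then PMA 1 μM; LDH read spectrophotometrically after 70 min; LDH50 relative to Triton X-100 (0.1%) release; duplicates.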

[12] = Antineuroinflammatory activity in LPS-stimulated rat neonatal microglia assessed as inhibition of PMA-induced TXB2 production preincubated 15 mins prior to PMA challenge measured after 70 mins; type: functional, cell-based
Tubulin (Sus scrofa) [13] = molecular target: T1, Tubulin (Sus scrofa) (UniProt P02554+P02550); test: Inhibition of pig brain tubulin polymerization up to 30 mins by turbidimetry
Tubulin (Sus scrofa) [14] = molecular target: T1, Tubulin (Sus scrofa); test: Inhibition of pig brain tubulin polymerization after 30 to 60 mins in presence of GTP and glutamate by turbidimetry
Candida albicans = test: Antifungal activity against Candida albicans ATCC 90028; type: functional, organism-based
Method in brief: (§1)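 Broth microdilution per modified CLSI method; samples serially diluted in 20% DMSO/saline, tested in duplicate; inocula set by OD630 of suspensions in incubation broth; growth read at 630 nm before and after incubation; amphotericin B drug control.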

HeLa [15] = test: Cell cycle arrest in human HeLa cells assessed as decrease in G2/M phase accumulation at 20 uM after 24 hrs by FACS analysis; type: functional; parameters: scale not given: the % may be the effect or the level left
HeLa [16] = test: Cell cycle arrest in human HeLa cells assessed as increase in S phase accumulation at 5 uM after 24 hrs by FACS analysis; type: functional
HeLa [17] = test: Cell cycle arrest in human HeLa cells assessed as increase in S phase accumulation at 10 uM after 24 hrs by FACS analysis; type: functional
HeLa [18] = test: Cell cycle arrest in human HeLa cells assessed as increase in G0/G1 phase accumulation at 10 uM after 24 hrs by FACS analysis; type: functional
Vero [19] = test: Cytotoxicity against african green monkey Vero cells after 48 hrs by neutral red assay; type: cell-based; conditions: chlorocebus sabaeus
Method in brief: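 Vero cells seeded at 25,000/well and grown 24 h, then exposed to serially diluted samples for 48 h. Viable cells measured by neutral red assay, with doxorubicin as positive control. IC50 taken from dose-response curves.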

HeLa [20] = test: Cell cycle arrest in human HeLa cells assessed as increase in G0/G1 phase accumulation at 3 uM after 24 hrs by FACS analysis; type: functional
HeLa [21] = test: Cell cycle arrest in human HeLa cells assessed as decrease in G2/M phase accumulation at 10 uM after 24 hrs by FACS analysis; type: functional; parameters: scale not given: the % may be the effect or the level left
Plasmodium falciparum [22] = test: Antiplasmodial activity against chloroquine-sensitive Plasmodium falciparum D6 after 72 hrs by LDH assay; type: functional, organism-based; conditions: Plasmodium falciparum, D6, 72 h; read-out: IC50
HeLa [23] = test: Cytotoxicity against human HeLa cells after 48 hrs by trypan blue exclusion assay; type: functional
HeLa [24] = test: Cell cycle arrest in human HeLa cells assessed as increase in S phase accumulation at 3 uM after 24 hrs by FACS analysis; type: functional
HeLa [25] = test: Cell cycle arrest in human HeLa cells assessed as decrease in G2/M phase accumulation at 5 uM after 24 hrs by FACS analysis; type: functional; parameters: scale not given: the % may be the effect or the level left
HeLa [26] = test: Cell cycle arrest in human HeLa cells assessed as increase in S phase accumulation at 20 uM after 24 hrs by FACS analysis; type: functional
Cryptococcus neoformans = test: Antifungal activity against Cryptococcus neoformans ATCC 90113; type: functional, organism-based; method in brief: as §1
Plasmodium falciparum [27] = test: Antiplasmodial activity against chloroquine-resistant Plasmodium falciparum W2 after 72 hrs by LDH assay; type: functional, organism-based; conditions: Plasmodium falciparum, W2, 72 h; read-out: IC50
[28] = test system: Mycobacterium intracellulare; test: Antimycobacterial activity against Mycobacterium intracellular ATCC 23068; type: functional, organism-based
Method in brief: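 Modified Franzblau method; samples serially diluted in 20% DMSO/saline, tested in duplicate; inoculum set by OD630; fluorescence read at 544ex/590em before and after incubation; ciprofloxacin drug control.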

HeLa [29] = test: Cell cycle arrest in human HeLa cells assessed as increase in G0/G1 phase accumulation at 5 uM after 24 hrs by FACS analysis; type: functional
[30] = test system: Mycobacterium tuberculosis; test: Antimycobacterial activity against Mycobacterium tuberculosis H37Rv; type: functional, organism-based
HeLa [31] = test: Cell cycle arrest in human HeLa cells assessed as increase in G0/G1 phase accumulation at 20 uM after 24 hrs by FACS analysis; type: functional
HeLa [32] = test: Cell cycle arrest in human HeLa cells assessed as decrease in G2/M phase accumulation at 3 uM after 24 hrs by FACS analysis; type: functional; parameters: scale not given: the % may be the effect or the level left
Vero [33] = test: Cytotoxicity against african green monkey Vero cells up to 4.6 ug/mL after 48 hrs by neutral red assay; type: cell-based; conditions: chlorocebus sabaeus
Method in brief: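 Vero cells were seeded at 25,000 cells/well and incubated for 24 h, then exposed to serially diluted samples for 48 h. Viable cells were counted by Neutral Red assay, with doxorubicin as positive control. IC50 was taken from dose-response curves.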

[34] = Cytotoxicity against LPS-stimulated rat neonatal microglia assessed as LDH release
Method in brief: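 Rat neonatal microglia (2×10^5/well) primed with E. coli LPS (0.3 ng/mL) for 17 h at 35.9 °C. Washed into HBSS, given compound (0.01-10 μM) or DMSO for 15 min, then PMA (1 μM) for 70 min, in duplicate. LDH release read spectrophotometrically. LDH50 is the concentration giving 50% of the LDH release seen with 0.1% Triton X-100.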

T1 sequence (P02550 whole entry, looked up): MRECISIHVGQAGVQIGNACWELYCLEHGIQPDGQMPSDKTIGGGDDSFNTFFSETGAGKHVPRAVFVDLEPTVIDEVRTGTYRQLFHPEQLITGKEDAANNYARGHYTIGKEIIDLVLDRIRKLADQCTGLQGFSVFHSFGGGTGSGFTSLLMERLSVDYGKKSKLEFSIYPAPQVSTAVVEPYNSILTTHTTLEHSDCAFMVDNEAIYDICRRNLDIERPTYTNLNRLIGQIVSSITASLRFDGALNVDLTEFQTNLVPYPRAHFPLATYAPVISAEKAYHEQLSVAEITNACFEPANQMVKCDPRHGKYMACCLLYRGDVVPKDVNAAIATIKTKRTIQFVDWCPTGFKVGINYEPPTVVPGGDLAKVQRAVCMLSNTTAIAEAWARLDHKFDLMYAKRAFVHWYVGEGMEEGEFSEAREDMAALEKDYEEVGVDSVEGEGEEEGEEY
T1 sequence (P02554 whole entry, looked up): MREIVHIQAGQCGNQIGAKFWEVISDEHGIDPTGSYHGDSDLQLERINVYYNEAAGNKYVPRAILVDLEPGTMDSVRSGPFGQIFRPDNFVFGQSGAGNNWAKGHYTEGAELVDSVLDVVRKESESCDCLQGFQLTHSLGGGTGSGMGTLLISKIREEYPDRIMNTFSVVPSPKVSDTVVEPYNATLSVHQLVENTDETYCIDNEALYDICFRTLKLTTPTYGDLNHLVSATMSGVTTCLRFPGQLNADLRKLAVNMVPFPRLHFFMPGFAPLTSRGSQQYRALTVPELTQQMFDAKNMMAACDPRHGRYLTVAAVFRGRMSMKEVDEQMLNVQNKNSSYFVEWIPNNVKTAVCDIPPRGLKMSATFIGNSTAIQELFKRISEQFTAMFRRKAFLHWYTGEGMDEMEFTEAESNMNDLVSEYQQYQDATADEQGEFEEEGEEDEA

Oc1cccc2c1[nH]c1c(C3=C[C@@]4(O)CC/C=C\CCCCN5CC[C@@H]3[C@]3(CC6/C=C\CCCCN6[C@H]34)C5)nccc12 (stereo not given in full)
MST (Plasmodium berghei [1]): > 28 days
Activity (Plasmodium berghei [2]; route intraperitoneal): 80%
Activity (Plasmodium berghei [3]): Toxic
selectivity ratio ([4]; Vero cells, read-out: Ratio IC50): 25
Ratio IC50 ([4]; vero): 140
Activity (Plasmodium berghei [5]): 100%
MIC [6]: 0.91 µg/mL (≈ 1.61 µM)
Activity (Plasmodium berghei [7]): Active
Activity (Plasmodium berghei [8]): 100%
IC50 [9]: > 10 µM
Ratio IC50 [10]: 180
Activity [11]: >10 µM
IC50 [12]: 0.5 µM

O[C@]12C=C(c3nccc4c3[nH]c3ccccc34)[C@@H]3CCN(CCCC/C=C\CC1)C[C@@]31C[C@@H]3/C=C\CCCCN3[C@H]12
inhibition (Plasmodium berghei [2]): inactive
inhibition (Tubulin (Sus scrofa) [13]): inactive
inhibition (Plasmodium berghei [7]): inactive
inhibition (Tubulin (Sus scrofa) [14]): inactive

CC(C)Cn1c2ccccc2c2ccnc(C3=C[C@@]4(O)CC/C=C\CCCCN5CC[C@@H]3[C@]3(C[C@@H]6/C=C\CCCCN6[C@H]34)C5)c21 [9-N-ISOBUTYLMANZAMINE A]
IC50 (Candida albicans): 10 µg/mL (≈ 16.5 µM)
Activity (HeLa [15]): 17.4%
Activity (HeLa [16]): 16.4%
Activity (HeLa [17]): 19.5%
Activity (HeLa [18]): 51.1%
IC50 (Vero [19]): 0.4 µg/mL (≈ 0.661 µM)
Activity (HeLa [20]): 54.2%
Activity (HeLa [21]): 17%
IC50 (Plasmodium falciparum [22]): 0.039 µg/mL (≈ 0.0645 µM)
Activity (HeLa [23]): >30 µg/mL
Activity (HeLa [24]): 16.6%
Activity (HeLa [25]): 17.8%
Activity (HeLa [26]): 19.1%
IC50 (Cryptococcus neoformans): 3 µg/mL (≈ 4.96 µM)
IC50 [9]: 5.7 µM
IC50 (Plasmodium falciparum [27]): 0.078 µg/mL (≈ 0.129 µM)
Activity [11]: >10 µM
IC50 [12]: > 10 µM
IC50 [28]: 1 µg/mL (≈ 1.65 µM)
Activity (HeLa [29]): 54.9%
MIC [30]: 4.6 µg/mL (≈ 7.6 µM)
Activity (HeLa [31]): 52.3%
Activity (HeLa [32]): 19.2%

O[C@]12C=C(C3NCCc4c3[nH]c3ccccc43)[C@@H]3CCN(CCCC/C=C\CC1)C[C@@]31C[C@@H]3/C=C\CCCCN3[C@H]12 (stereo not given in full) [MANZAMINE D]
IC50 (Candida albicans): 15 µg/mL (≈ 27.1 µM)
Activity (Vero [33]): Non-toxic
IC50 (Plasmodium falciparum [22]): 0.09 µg/mL (≈ 0.163 µM)
IC50 (Cryptococcus neoformans): 0.8 µg/mL (≈ 1.45 µM)
Activity [34]: Toxic
IC50 [9]: 2.45 µM
IC50 (Plasmodium falciparum [27]): 0.088 µg/mL (≈ 0.159 µM)
Activity [11]: 1 µM
IC50 [12]: 2.1 µM
IC50 [28]: 0.1 µg/mL (≈ 0.181 µM)

Reference: ChEMBL document CHEMBL1157729, “Structure-activity relationship and mechanism of action studies of manzamine analogues for the control of neuroinflammation and cerebral infections” (J Med Chem, 2010)
